What was measured:
[1] = test system: Rattus norvegicus; assay: Antiinflammatory activity against 3h carrageenan pleurisy (cells) in rat at 20 mg/kg peroral administration; format: functional; details: route oral
How it was run: (§1)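 Rat 3 h carrageenan pleurisy model, read out as pleural cell count and as edema. Compounds given orally, either as % inhibition at 20 mg/kg or as ED50 in mg/kg. Each compound tested two or three times.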

[2] = test system: Rattus norvegicus; assay: Antiinflammatory activity against 3h carrageenan pleurisy (edma) in rat at 20 mg/kg peroral administration; format: functional; details: route oral; how it was run: as §1
[3] = test system: Mus musculus; assay: Percent inhibition of muscle relaxant profile evaluated by straub tail assay when administered intraperitoneally at 100 mg/kg in mouse; format: functional; details: route intraperitoneal; for % effect at 100 mg/kg: Mus musculus
How it was run: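 Morphine-induced Straub tail model of muscle relaxant activity, mouse. Compound given intraperitoneally at 100 mg/kg and read out as % inhibition.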

[4] = test system: Rattus norvegicus; assay: Percent inhibition of analgesia activity when administered perorally at 20 mg/kg in rat; format: functional
How it was run: (§2)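 Rat trypsin hyperalgesia model for mild analgesia. Compounds given orally, either as % inhibition at 20 mg/kg or as ED50 in mg/kg. Each compound tested two or three times.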

[5] = test system: Rattus norvegicus; assay: Inhibition of trypsin hyperalgesia when administered perorally in rat; format: functional; how it was run: as §2
[6] = test system: Rattus norvegicus; assay: Antiinflammatory activity against 3h carrageenan pleurisy (cells) in rat peroral administration; format: functional; details: po; how it was run: as §1
[7] = test system: Rattus norvegicus; assay: Antiinflammatory activity against 3h carrageenan pleurisy (edma) in rat peroral administration; format: functional; details: po; how it was run: as §1
[8] = test system: Rattus norvegicus; assay: Antiinflammatory activity against 3h carrageenan pleurisy (edma) in rat mg/kg peroral administration; format: functional; details: po; how it was run: as §1
[9] = test system: Mus musculus; assay: Effective dose required for muscle relaxant profile evaluated by straub tail assay when administered perorally in mouse; format: functional; details: po
How it was run: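 Morphine-induced Straub tail model of muscle relaxant activity, mouse, with oral dosing. Oral testing followed only where ip inhibition at 100 mg/kg exceeded 50%. At least three doses, N=6 animals per dose group. ED50 in mg/kg.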

[10] = test system: Mus musculus; assay: Effective dose required for muscle relaxant profile in mouse by rotarod assay, when compound administered perorally; format: functional; details: po
How it was run: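 Rotorod model of sedation, mouse, with oral dosing. Used for compounds that passed the Straub tail ip screen. At least three doses, N=6 animals per dose group. ED50 in mg/kg.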

[11] = organism: Rattus norvegicus; assay: Antiinflammatory activity against trypsin hyperalgesia in rat at peroral dose of compound; details: po
[12] = Ratio of rotarod to that of straub tail; format: functional
How it was run: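 Ratio of oral rotorod ED50 (sedation) to oral ED50 in the morphine-induced Straub tail test. Only compounds giving >50% inhibition in the Straub tail test at 100 mg/kg ip went on to oral testing in both assays. Each assay generally used at least three doses with N=6 animals per dose group; variability approximately 15%.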

[13] = Ratio of rotarod to that of staub tail; ND is activity not determined.; format: functional
How it was run: (§3)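 Oral rotorod ED50 divided by oral Straub tail ED50, both in mouse, as an index of sedative potential. Each ED50 from at least three doses, N=6 animals per dose.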

[14] = Ratio of rotarod to that of staub tail; format: functional; how it was run: as §3
[15] = Rattus norvegicus, po, read-out: ED50

CC(C)Cc1ccc(C(C)C(=O)O)cc1 (centres undefined) [IBUPROFEN]
ED50 [1]: 34 mg/kg
ED50 [2]: 8 mg/kg

CNC(=O)/C=C1\CCc2cc(Cl)c(F)cc21
% effect at 100 mg/kg ([3]; ip): 17%
inhibition in vivo at 20 mg/kg ([4]; Rattus norvegicus, po): 22%

Cc1cc(F)cc2c1CC/C2=C\C(N)=O
% effect [3]: 0%
inhibition in vivo at 20 mg/kg [1]: 11%
inhibition in vivo at 20 mg/kg [2]: 24%
ED50 [5, 15]: 10 mg/kg
inhibition in vivo at 20 mg/kg ([4]; Rattus norvegicus, po): 92%

NC(=O)/C=C1\CCc2c(Cl)cc(F)cc21 (stereo in doubt; 3)
% effect [3]: 0%
ED50 [6]: 11 mg/kg
ED50 [7]: 11 mg/kg
ED50 [5]: 4 mg/kg
Inhibition ([4]; route oral, 20 mg/kg): 79%

Cc1cc(Cl)c2c(c1)/C(=C/C(N)=O)CC2
ED50 [6]: > 25 mg/kg
ED50 [8]: > 25 mg/kg

NC(=O)/C=C1\CCc2c(Cl)cc(F)cc21 (stereo in doubt) [listing 1 of 2 here]
ED50 [9]: 73 mg/kg
ED50 [10]: 96 mg/kg
ED50 [5, 15]: 7 mg/kg
inhibition in vivo at 20 mg/kg ([4]; Rattus norvegicus, po): 70%

COc1ccc2cc([C@H](C)C(=O)O)ccc2c1 [NAPROXEN]
ED50 [11]: 14 mg/kg

NC(=O)/C=C1\CCc2c(F)cc(F)cc21
ED50 [9]: 68.7 mg/kg
inhibition in vivo at 100 mg/kg ([3]; ip): 100%
ED50 [2]: 15 mg/kg
Ratio [12]: 2
ED50 [6]: 19 mg/kg
ED50 [5, 15]: 4 mg/kg
inhibition in vivo at 20 mg/kg ([4]; route oral): 100%

CNC(=O)/C=C1\CCc2c(C)cc(F)cc21
% effect at 100 mg/kg ([3]; ip): 67%
inhibition in vivo at 20 mg/kg [1]: 15%
inhibition in vivo at 20 mg/kg [2]: 40%
inhibition in vivo at 20 mg/kg ([4]; Rattus norvegicus, po): 77%

CNC(=O)/C=C1\CCc2c(Cl)cc(F)cc21
% effect at 100 mg/kg ([3]; ip): 50%
ED50 [6]: 8 mg/kg
ED50 [7]: 5 mg/kg
ED50 [5, 15]: 1.4 mg/kg
inhibition in vivo at 20 mg/kg ([4]; route oral): 100%

O=C(/C=C1\CCc2cc(Cl)c(F)cc21)NC1CC1
inhibition in vivo at 20 mg/kg ([4]; Rattus norvegicus, po): 27%

NC(=O)/C=C1\CCc2c(Br)cc(F)cc21
ED50 [6]: > 20 mg/kg
ED50 [7]: > 20 mg/kg

NC(=O)/C=C1\CCc2cc(Cl)cc(Cl)c21
ED50 [9]: < 100 mg/kg
ED50 [10]: 55 mg/kg
% effect at 100 mg/kg ([3]; ip): 100%
ED50 [1]: 5 mg/kg
ED50 [2]: 34 mg/kg
ED50 [5, 15]: > 10 mg/kg
inhibition in vivo at 20 mg/kg ([4]; Rattus norvegicus, po): 79%

NC(=O)/C=C1\CCc2c(F)cc(Cl)cc21
% effect at 100 mg/kg ([3]; ip): 33%
inhibition in vivo at 20 mg/kg [1]: 34%
inhibition in vivo at 20 mg/kg [2]: 36%
ED50 [5, 15]: > 10 mg/kg

O=C(/C=C1\CCc2c(F)cc(Cl)cc21)NC1CC1
inhibition in vivo at 20 mg/kg ([4]; Rattus norvegicus, po): 31%

NC(=O)/C=C1\CCc2c(Cl)cc(F)cc21 (stereo in doubt) [listing 2 of 2 here]
Ratio [13]: 1.3

CNC(=O)/C=C1\CCc2c(Cl)cc(Cl)cc21
ED50 [9]: > 100 mg/kg
% effect at 100 mg/kg ([3]; ip): 83%
inhibition in vivo at 20 mg/kg [1]: 9%
inhibition in vivo at 20 mg/kg ([4]; Rattus norvegicus, po): 12%

NC(=O)/C=C1\CCc2cc(Cl)c(F)cc21
ED50 [9]: 50 mg/kg
ED50 [10]: 56 mg/kg
% effect at 100 mg/kg ([3]; ip): 100%
Ratio [14]: 1.1
inhibition in vivo at 20 mg/kg ([4]; Rattus norvegicus, po): 19%

O=C(/C=C1\CCc2c(Cl)cc(F)cc21)NC1CC1
ED50 [9]: 44 mg/kg
ED50 [10]: 44 mg/kg
% effect at 100 mg/kg ([3]; ip): 100%
ED50 [5, 15]: 0.9 mg/kg
Ratio [14]: 1
inhibition in vivo at 20 mg/kg ([4]; Rattus norvegicus, po): 75%

NC(=O)/C=C1\CCc2c(Cl)cc(Cl)cc21
% effect [3]: 0%
ED50 [6]: 25 mg/kg
ED50 [7]: 20 mg/kg
ED50 [5, 15]: 4.1 mg/kg

Cc1cc(F)cc2c1CC/C2=C\C(=O)NC1CC1
inhibition in vivo at 20 mg/kg [1]: 5%
inhibition in vivo at 20 mg/kg [2]: 7%
inhibition in vivo at 20 mg/kg ([4]; route oral): 97%

CNC(=O)/C=C1\CCc2cc(Cl)cc(Cl)c21
% effect at 100 mg/kg ([3]; ip): 50%
inhibition in vivo at 20 mg/kg [1]: 0%
inhibition in vivo at 20 mg/kg [2]: 34%
inhibition in vivo at 20 mg/kg ([4]; Rattus norvegicus, po): 22%
